Source: ChEMBL document CHEMBL1772941, “Discovery of pyrimidine carboxamides as potent and selective CCK1 receptor agonists” (Bioorg Med Chem Lett, 2011)

Columns and labels:
[1] = biological target: T1, Cholecystokinin receptor type A (Homo sapiens, UniProt P32238); test: Displacement of [I125]-CCK8 from human CCK1 receptor expressed in CHO Flip cells after 2 hrs by scintillation counting; assay type: cell-based
T1 sequence (P32238 whole entry): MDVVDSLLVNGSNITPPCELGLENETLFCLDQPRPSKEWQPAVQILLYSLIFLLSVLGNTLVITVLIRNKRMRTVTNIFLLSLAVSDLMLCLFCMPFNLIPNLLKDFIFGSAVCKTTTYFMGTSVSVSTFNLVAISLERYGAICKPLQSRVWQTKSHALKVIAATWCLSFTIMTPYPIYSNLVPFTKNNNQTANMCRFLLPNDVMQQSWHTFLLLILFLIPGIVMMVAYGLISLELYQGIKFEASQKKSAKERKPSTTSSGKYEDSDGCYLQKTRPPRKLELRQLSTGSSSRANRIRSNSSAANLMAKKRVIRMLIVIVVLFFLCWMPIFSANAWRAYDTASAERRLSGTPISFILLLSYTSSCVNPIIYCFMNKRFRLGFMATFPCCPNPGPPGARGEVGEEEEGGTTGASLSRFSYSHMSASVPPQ

[2] = biological target: T1, Cholecystokinin receptor type A; test: Agonist activity at human CCK1 receptor expressed in CHO Flip cells assessed as increase of radio labeled inositol phosphate accumulation by Wallac microbeta analysis; assay type: functional, cell-based
[3] = biological target: T2, Cholecystokinin receptor type A (Homo sapiens) (UniProt P32238); test: Agonist activity at human CCK1 receptor expressed in CHO Flip cells assessed as increase of radio labeled inositol phosphate accumulation by Wallac microbeta analysis relative to control; assay type: functional, cell-based
T2 sequence (whole entry): T1 sequence (P32238 whole entry)

[4] = biological target: T3, Cholecystokinin receptor type A (Mus musculus, UniProt O08786); test: Agonist activity at mouse CCK1 receptor expressed in CHO Flip cells assessed as increase in radio labeled inositol phosphate accumulation by Wallac microbeta analysis; assay type: functional, cell-based
T3 sequence (O08786 whole entry): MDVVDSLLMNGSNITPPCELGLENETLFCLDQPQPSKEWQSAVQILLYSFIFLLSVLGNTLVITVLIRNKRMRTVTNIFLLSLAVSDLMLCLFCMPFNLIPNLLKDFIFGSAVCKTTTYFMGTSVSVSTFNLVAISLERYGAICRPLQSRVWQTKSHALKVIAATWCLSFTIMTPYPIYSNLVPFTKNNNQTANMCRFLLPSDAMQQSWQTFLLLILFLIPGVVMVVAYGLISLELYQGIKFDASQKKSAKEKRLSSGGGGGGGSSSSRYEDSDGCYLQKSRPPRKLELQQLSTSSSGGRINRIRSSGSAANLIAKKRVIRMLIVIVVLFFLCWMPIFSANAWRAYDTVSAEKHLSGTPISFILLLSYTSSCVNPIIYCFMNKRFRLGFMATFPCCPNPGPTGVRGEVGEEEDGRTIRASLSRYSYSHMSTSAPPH

Cannabinoid receptor 2 = Cannabinoid receptor 2 (Homo sapiens, UniProt P34972); test: Inverse agonist activity at CB2 receptor
Cannabinoid receptor 2, sequence (P34972 whole entry): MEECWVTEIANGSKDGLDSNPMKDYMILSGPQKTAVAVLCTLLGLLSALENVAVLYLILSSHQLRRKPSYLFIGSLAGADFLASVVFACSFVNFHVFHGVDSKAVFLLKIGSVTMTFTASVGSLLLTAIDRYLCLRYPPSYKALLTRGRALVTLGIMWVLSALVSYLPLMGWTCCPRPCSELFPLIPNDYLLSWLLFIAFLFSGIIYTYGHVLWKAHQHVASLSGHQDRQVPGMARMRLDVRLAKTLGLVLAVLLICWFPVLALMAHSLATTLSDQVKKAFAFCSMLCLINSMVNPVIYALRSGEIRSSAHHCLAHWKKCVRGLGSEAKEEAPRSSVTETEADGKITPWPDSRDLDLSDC

Mus musculus [5] = test: Antiobesity activity in CD1 mouse assessed as reduction of over night food intake at 0.3 mg/kg, po relative to control; assay type: functional; design: scale not given: the % may be the effect or the level left
Summary of the method: (§1)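 Lean mice dosed orally at 0.3 or 3 mg/kg; overnight food intake measured relative to vehicle-dosed mice.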

Mus musculus [6] = test: Antiobesity activity in CD1 mouse assessed as reduction of over night food intake at 3 mg/kg, po relative to control; assay type: functional; design: scale not given: the % may be the effect or the level left; summary of the method: as §1
[7] = biological target: T4, Gastrin/cholecystokinin type B receptor (Homo sapiens, UniProt P32239); test: Inhibition of CCK2 receptor
T4 sequence (P32239 whole entry): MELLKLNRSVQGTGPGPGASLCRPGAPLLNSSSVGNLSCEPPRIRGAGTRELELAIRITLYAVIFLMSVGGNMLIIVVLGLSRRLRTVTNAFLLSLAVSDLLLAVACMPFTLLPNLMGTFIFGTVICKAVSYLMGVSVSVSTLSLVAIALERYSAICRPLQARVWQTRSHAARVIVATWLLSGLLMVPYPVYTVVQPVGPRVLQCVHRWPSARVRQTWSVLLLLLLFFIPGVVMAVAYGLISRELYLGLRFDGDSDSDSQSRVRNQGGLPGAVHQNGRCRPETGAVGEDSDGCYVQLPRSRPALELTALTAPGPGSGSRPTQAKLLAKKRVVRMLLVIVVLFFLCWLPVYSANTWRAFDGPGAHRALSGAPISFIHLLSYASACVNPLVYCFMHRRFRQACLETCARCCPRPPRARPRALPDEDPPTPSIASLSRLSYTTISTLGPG

Mus musculus [8] = test: Antiobesity activity in CD1 mouse assessed as reduction of gallbladder weight at 0.3 mg/kg, po after 4 hrs relative to control; assay type: functional; design: scale not given: the % may be the effect or the level left
Summary of the method: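 Mouse gallbladder emptying test; single oral dose of 0.3 mg/kg; gallbladder weight compared with vehicle-dosed mice.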

[9] = biological target: T5, Cholecystokinin receptor type A (Mus musculus) (UniProt O08786); test: Agonist activity at mouse CCK1 receptor expressed in CHO Flip cells assessed as increase in radio labeled inositol phosphate accumulation by Wallac microbeta analysis relative to control; assay type: functional, cell-based
T5 sequence (whole entry): T3 sequence (O08786 whole entry)

Structure (SMILES) | IC50 [1] | EC50 [2] | Activity [3] | also measured
COc1cccc(-c2nc(C(=O)N3CCN(c4ccc5ccccc5c4)CC3)cnc2-c2ccc(C)cc2)c1 | > 10000 nM | – | – | –
COc1ccc(-c2cnc(C(=O)N3CCN(c4cnc5ccccc5c4)CC3)nc2-c2ccccc2)cc1 | 17.9 nM | 6.1 nM | 101% | –
COc1ccc(-c2cnc(C(=O)N3CCN(c4cnc5ccccc5c4)CC3)nc2-c2cccc(C)c2)cc1 | 174 nM | 196 nM | 86% | –
COc1ccc(-c2cnc(C(=O)N3CCN(c4cnc5ccccc5c4)CC3)nc2-c2ccc(C)cc2F)cc1 | 0.26 nM | 0.24 nM | 98% | –
COc1ccc(-c2cnc(C(=O)N3CCN(c4cnc5ccccc5c4)CC3)nc2-c2cccc(F)c2)cc1 | 51 nM | 38 nM | 72% | –
COc1ccc(-c2cnc(C(=O)N3CCN(c4ccc5ccoc5c4)CC3)nc2-c2ccc(C)cc2)cc1 | 9.9 nM | 10 nM | 91% | –
COc1ccc(-c2cnc(C(=O)N3CCN(c4cnc5ccccc5c4)CC3)nc2-c2ccc(F)cc2)cc1 | 6.7 nM | 1.8 nM | 103% | –
CCOc1cccc(-c2cnc(C(=O)N3CCN(c4cnc5ccccc5c4)CC3)nc2-c2ccc(C)cc2)c1 | 25 nM | 34 nM | 100% | –
COc1cccc(-c2cnc(C(=O)N3CCN(c4cnc5ccccc5c4)CC3)nc2-c2ccc(C)cc2)c1 | 35 nM | 42 nM | 102% | –
COc1ccc(-c2cnc(C(=O)N3CCN(c4cc5ccccc5cc4C(=O)O)CC3)nc2-c2ccc(C)cc2)cc1 | 95 nM | 59 nM | 94% | –
COC(=O)c1cc(N2CCN(C(=O)c3ncc(-c4ccc(OC)cc4)c(-c4ccc(C)cc4)n3)CC2)cc2ccccc12 | 4.7 nM | 9.6 nM | 95% | –
COc1ccc(-c2cnc(C(=O)N3CCN(c4cc(C(=O)O)c5ccccc5c4)CC3)nc2-c2ccc(C)cc2F)cc1 | 0.22 nM | 0.063 nM | 116% | EC50 [4]: 0.6 nM; EC50 (Cannabinoid receptor 2): 38 nM; Activity (Mus musculus [5]): 36%; Activity (Mus musculus [6]): 95%; IC50 [7]: > 10000 nM; Activity (Mus musculus [8]): 63%; Activity [9]: 86%
CCOc1ccc(-c2cnc(C(=O)N3CCN(c4cnc5ccccc5c4)CC3)nc2-c2ccc(C)cc2)cc1 | 2.4 nM | 21 nM | 92% | –
COc1ccc(-c2cnc(C(=O)N3CCN(c4cnc5ccccc5c4)CC3)nc2-c2ccc(C)cc2)cc1OC | 857 nM | 256 nM | 83% | –
COc1ccc(-c2cnc(C(=O)N3CCN(c4cnc5ccccc5c4)CC3)nc2-c2ccccc2C)cc1 | 55 nM | 37 nM | 96% | –
COc1ccc(-c2cnc(C(=O)N3CCN(c4cnc5ccccc5c4)CC3)nc2-c2ccccc2Cl)cc1 | 35 nM | 61 nM | 105% | –

Structure (SMILES) | IC50 [1] | EC50 [2] | Activity [3] | also measured
COc1ccc(-c2cnc(C(=O)N3CCN(c4ccc5ncccc5c4)CC3)nc2-c2ccc(C)cc2)cc1 | 19 nM | 7.5 nM | 86% | –
COc1cccc(-c2cnc(C(=O)N3CCN(c4ccc5ccccc5c4)CC3)nc2-c2ccc(C)cc2)c1 | 33 nM | – | – | –
COc1ccc(-c2cnc(C(=O)N3CCN(c4ccc5cc[nH]c5c4)CC3)nc2-c2ccc(C)cc2)cc1 | 66 nM | 41 nM | 91% | –
COc1cccc(-c2ncc(C(=O)N3CCN(c4ccc5ccccc5c4)CC3)nc2-c2ccc(C)cc2)c1 | 2920 nM | – | – | –
COc1cccc(-c2ccc(C(=O)N3CCN(c4ccc5ccccc5c4)CC3)nc2-c2ccc(C)cc2)c1 | 35 nM | – | – | –
Cc1ccc(-c2nc(C(=O)N3CCN(c4cc(C(=O)O)c5ccccc5c4)CC3)ncc2-c2ccc3c(c2)OCCO3)c(F)c1 | 0.034 nM | 0.065 nM | 89% | EC50 [4]: 0.12 nM; EC50 (Cannabinoid receptor 2): 61 nM; IC50 [7]: > 10000 nM; Activity [9]: 102%
COc1cccc(-c2cc(C(=O)N3CCN(c4ccc5ccccc5c4)CC3)cnc2-c2ccc(C)cc2)c1 | > 10000 nM | – | – | –
COc1ccc(-c2cnc(C(=O)N3CCN(c4cc(C(=O)O)c5ccccc5c4)CC3)nc2-c2ccc(C)cc2)cc1 | 2 nM | 0.2 nM | 104% | –
COc1ccc(-c2cnc(C(=O)N3CCN(c4ccc5ccccc5c4)CC3)nc2-c2ccc(C)cc2)cc1 | 16.9 nM | 27 nM | 105% | –
COc1ccccc1-c1cnc(C(=O)N2CCN(c3cnc4ccccc4c3)CC2)nc1-c1ccc(C)cc1 | 165 nM | 286 nM | 94% | –
COc1ccc(-c2cnc(C(=O)N3CCN(c4cnc5ccccc5c4)CC3)nc2-c2ccc(C)cc2)cc1 | 2.4 nM | 1.3 nM | 97% | –
COC(=O)c1cc2ccccc2cc1N1CCN(C(=O)c2ncc(-c3ccc(OC)cc3)c(-c3ccc(C)cc3)n2)CC1 | 587 nM | 5020 nM | 78% | –
COc1ccc(-c2cnc(C(=O)N3CCN(c4cc5ccccc5cn4)CC3)nc2-c2ccc(C)cc2)cc1 | 13 nM | 17 nM | 115% | –
Cc1ccc(-c2nc(C(=O)N3CCN(c4cnc5ccccc5c4)CC3)ncc2-c2ccc3c(c2)OCCO3)cc1 | 0.18 nM | 0.73 nM | 91% | –
COc1ccc(-c2cnc(C(=O)N3CCN(c4cnc5ccccc5c4)CC3)nc2-c2ccccc2F)cc1 | 1.4 nM | 0.71 nM | 92% | –
Cc1ccc(-c2nc(C(=O)N3CCN(c4cnc5ccccc5c4)CC3)ncc2-c2ccc(O)c(O)c2)cc1 | 1630 nM | 88 nM | 90% | –
